In ChEMBL document CHEMBL4354837 (J Med Chem, 2020):
pEC50, pIC50: −log10 of the molar value. Activity calls are given as the source filed them. The calls are words filed in the database; no cut-off is given here. Square brackets hold non-standard residues; d marks the D form. Peptide text beside a SMILES is read from it. Dap = NC[C@H](N)C(=O)O

Key:
Melanocortin receptor 4 [1] = target: T1, Melanocortin receptor 4 (Homo sapiens, UniProt P32245); assay: Inverse agonist activity at human melanocortin receptor 4 expressed in HEK293 cells assessed as inhibition of basal cAMP accumulation incubated for 2 hrs by cAMP Alpha-screen assay; format: functional, cell-based
T1 sequence (P32245 whole entry): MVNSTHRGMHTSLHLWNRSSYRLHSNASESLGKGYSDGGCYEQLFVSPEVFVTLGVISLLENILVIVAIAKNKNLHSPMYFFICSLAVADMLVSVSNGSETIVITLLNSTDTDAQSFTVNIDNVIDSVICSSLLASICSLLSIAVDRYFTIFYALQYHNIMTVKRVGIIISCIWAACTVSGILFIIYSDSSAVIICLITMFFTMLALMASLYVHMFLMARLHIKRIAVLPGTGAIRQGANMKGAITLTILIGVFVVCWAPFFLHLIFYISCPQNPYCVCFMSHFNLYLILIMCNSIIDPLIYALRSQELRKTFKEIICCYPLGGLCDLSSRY
Procedure, shortened: (§1)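 AlphaScreen cAMP assay in stably transfected HEK293 cells, with 10,000 cells/well in IBMX-containing HBSS/HEPES buffer pH 7.4. Peptide alone, up to 100 μM, 2 h at room temperature in the dark, then 2 h lysis/detection. Inverse agonism taken as percent decrease of cAMP from basal, relative to maximal NDP-MSH signal, at 100 μM. Duplicates, three independent experiments.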

[2] = target: T2, Melanocyte-stimulating hormone receptor (Mus musculus, UniProt Q01727); assay: Agonist activity at mouse melanocortin receptor 1 expressed in HEK293 cells assessed as stimulation of cAMP accumulation incubated for 2 hrs by cAMP Alpha-screen assay; format: functional, cell-based
T2 sequence (Q01727 whole entry): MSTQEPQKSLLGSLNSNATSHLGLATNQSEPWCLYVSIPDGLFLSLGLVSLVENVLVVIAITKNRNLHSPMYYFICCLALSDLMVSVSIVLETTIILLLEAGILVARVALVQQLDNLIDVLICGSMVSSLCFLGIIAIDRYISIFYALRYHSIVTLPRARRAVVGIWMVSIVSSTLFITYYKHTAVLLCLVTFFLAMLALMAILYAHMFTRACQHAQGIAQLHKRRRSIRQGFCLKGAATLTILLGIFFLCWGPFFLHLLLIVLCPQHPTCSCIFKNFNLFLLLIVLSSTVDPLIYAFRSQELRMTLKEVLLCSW

Melanocortin receptor 3 [3] = target: T3, Melanocortin receptor 3 (Mus musculus, UniProt P33033); assay: Agonist activity at mouse melanocortin receptor 3 expressed in HEK293 cells assessed as stimulation of cAMP accumulation incubated for 2 hrs by cAMP Alpha-screen assay; format: functional, cell-based
T3 sequence (P33033 whole entry): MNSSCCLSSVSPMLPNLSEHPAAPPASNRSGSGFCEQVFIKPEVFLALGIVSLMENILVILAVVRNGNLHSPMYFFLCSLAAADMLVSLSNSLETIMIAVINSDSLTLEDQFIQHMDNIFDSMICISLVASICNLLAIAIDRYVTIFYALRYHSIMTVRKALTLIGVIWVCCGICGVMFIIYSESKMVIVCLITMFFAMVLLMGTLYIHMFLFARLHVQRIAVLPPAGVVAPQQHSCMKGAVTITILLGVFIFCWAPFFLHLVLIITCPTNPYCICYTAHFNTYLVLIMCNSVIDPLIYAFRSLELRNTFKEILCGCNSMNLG

Melanocortin receptor 4 [4] = target: Melanocortin receptor 4 (Mus musculus, UniProt P56450); assay: Agonist activity at mouse melanocortin receptor 4 expressed in HEK293 cells assessed as stimulation of cAMP accumulation incubated for 2 hrs by cAMP Alpha-screen assay; format: functional, cell-based
Sequence of Melanocortin receptor 4 (Mus musculus, UniProt P56450) (P56450 whole entry): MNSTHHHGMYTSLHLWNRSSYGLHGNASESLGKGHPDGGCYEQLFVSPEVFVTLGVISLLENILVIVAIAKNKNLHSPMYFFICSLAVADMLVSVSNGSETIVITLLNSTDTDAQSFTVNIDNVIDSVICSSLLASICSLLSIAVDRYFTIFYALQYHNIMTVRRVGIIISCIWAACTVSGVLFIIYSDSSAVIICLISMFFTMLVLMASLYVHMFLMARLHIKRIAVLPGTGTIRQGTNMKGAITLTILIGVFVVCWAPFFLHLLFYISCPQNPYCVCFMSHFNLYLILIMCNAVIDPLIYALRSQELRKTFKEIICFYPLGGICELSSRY

[5] = target: Melanocortin receptor 5 (Mus musculus) (UniProt P41149); assay: Inverse agonist activity at mouse melanocortin receptor 5 expressed in HEK293 cells assessed as inhibition of basal cAMP accumulation at 100 uM incubated for 2 hrs by cAMP Alpha-screen assay relative to control; format: functional, cell-based; procedure, shortened: as §1
Sequence of Melanocortin receptor 5 (Mus musculus) (P41149 whole entry): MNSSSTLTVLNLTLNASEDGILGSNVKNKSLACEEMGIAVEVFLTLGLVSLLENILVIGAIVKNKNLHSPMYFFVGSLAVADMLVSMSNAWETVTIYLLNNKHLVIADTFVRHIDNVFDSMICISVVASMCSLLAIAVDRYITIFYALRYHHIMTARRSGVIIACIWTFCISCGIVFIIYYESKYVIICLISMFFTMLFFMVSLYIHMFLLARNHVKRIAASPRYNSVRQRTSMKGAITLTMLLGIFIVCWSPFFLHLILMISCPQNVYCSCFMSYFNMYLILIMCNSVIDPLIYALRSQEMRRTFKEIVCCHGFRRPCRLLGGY

[6] = target: T2, Melanocyte-stimulating hormone receptor; assay: Displacement of [125I]-NDP-MSH from mouse melanocortin receptor 1 expressed in HEK293 cell mebranes incubated for 1 hr by automatic gamma counting method; format: cell-based
Procedure, shortened: (§2)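 Cells washed, lysed 10 min with 0.1 M NaOH/1% Triton X-100, then gamma-counted. Specific binding defined with unlabelled NDP-MSH and normalized to it. Duplicate wells, two experiments. IC50 by non-linear fit. Fold difference taken relative to the Asn-parent macrocycle control.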

Melanocortin receptor 3 [7] = target: T3, Melanocortin receptor 3; assay: Displacement of [125I]-NDP-MSH from mouse melanocortin receptor 3 expressed in HEK293 cell mebranes incubated for 1 hr by automatic gamma counting method; format: cell-based
[8] = target: Melanocortin receptor 4 (Mus musculus) (UniProt P56450); assay: Ratio of IC50 for MDE6-82-3c to IC50 for test compound for displacement of [125I]-NDP-MSH from mouse melanocortin receptor 4 expressed in HEK293 cell mebranes incubated for 1 hr by automatic gamma counting method; procedure, shortened: as §2
Sequence of Melanocortin receptor 4 (Mus musculus) (P56450 whole entry): as the sequence (P56450 whole entry) above

Melanocortin receptor 5 [9] = target: T4, Melanocortin receptor 5 (Mus musculus, UniProt P41149); assay: Displacement of [125I]-NDP-MSH from mouse melanocortin receptor 5 expressed in HEK293 cell mebranes incubated for 1 hr by automatic gamma counting method; format: cell-based
T4 sequence (P41149 whole entry): as the sequence (P41149 whole entry) above

Melanocortin receptor 4 [10] = target: T1, Melanocortin receptor 4; assay: Ratio of IC50 for MDE6-82-3c to IC50 for test compound for displacement of [125I]-NDP-MSH from human melanocortin receptor 4 expressed in HEK293 cell membranes incubated for 1 hr by automatic gamma counting method; procedure, shortened: as §2
[11] = target: Melanocyte-stimulating hormone receptor (Mus musculus) (UniProt Q01727); assay: Agonist activity at mouse melanocortin receptor 1 expressed in HEK293 cells assessed as stimulation of cAMP accumulation at 100 uM incubated for 2 hrs by cAMP Alpha-screen assay relative to control; format: functional, cell-based
Sequence of Melanocyte-stimulating hormone receptor (Mus musculus) (Q01727 whole entry, looked up): as the sequence (Q01727 whole entry) above

[12] = target: Melanocortin receptor 4 (Mus musculus) (UniProt P56450); assay: Agonist activity at mouse melanocortin receptor 4 expressed in HEK293 cells assessed as stimulation of cAMP accumulation at 100 uM incubated for 2 hrs by cAMP Alpha-screen assay relative to control; format: functional, cell-based
Melanocortin receptor 5 [13] = target: T4, Melanocortin receptor 5; assay: Agonist activity at mouse melanocortin receptor 5 expressed in HEK293 cells assessed as stimulation of cAMP accumulation incubated for 2 hrs by cAMP Alpha-screen assay; format: functional, cell-based
[14] = target: Melanocyte-stimulating hormone receptor (Mus musculus) (UniProt Q01727); assay: Ratio of IC50 for MDE6-82-3c to IC50 for test compound for displacement of [125I]-NDP-MSH from mouse melanocortin receptor 1 expressed in HEK293 cell mebranes incubated for 1 hr by automatic gamma counting method; procedure, shortened: as §2
[15] = target: Melanocortin receptor 3 (Mus musculus) (UniProt P33033); assay: Ratio of IC50 for MDE6-82-3c to IC50 for test compound for displacement of [125I]-NDP-MSH from mouse melanocortin receptor 3 expressed in HEK293 cell mebranes incubated for 1 hr by automatic gamma counting method; procedure, shortened: as §2
Sequence of Melanocortin receptor 3 (Mus musculus) (P33033 whole entry): as the sequence (P33033 whole entry) above

[16] = target: Melanocortin receptor 5 (Mus musculus) (UniProt P41149); assay: Ratio of IC50 for MDE6-82-3c to IC50 for test compound for displacement of [125I]-NDP-MSH from mouse melanocortin receptor 5 expressed in HEK293 cell mebranes incubated for 1 hr by automatic gamma counting method; procedure, shortened: as §2
[17] = target: Melanocyte-stimulating hormone receptor (Mus musculus) (UniProt Q01727); assay: Ratio of IC50 for MDE6-82-1c to IC50 for test compound for displacement of [125I]-NDP-MSH from mouse melanocortin receptor 1 […] incubated for 1 hr by automatic gamma counting method
[18] = target: Melanocortin receptor 3 (Mus musculus) (UniProt P33033); assay: Ratio of IC50 for MDE6-82-1c to IC50 for test compound for displacement of [125I]-NDP-MSH from mouse melanocortin receptor 3 expressed in HEK293 cell mebranes incubated for 1 hr by automatic gamma counting method
Procedure, shortened: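 Whole stably transfected HEK293 cells (>90% confluent) incubated 1 h at 37°C, 5% CO2, in DMEM with 0.1% BSA. […] Cells washed, lysed with NaOH/Triton X-100, and counted by gamma counter. Specific binding normalized to nonradioactive NDP-MSH. IC50 from duplicates in two experiments (mean ± SD). Fold difference taken against the Dap-containing parent control.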

[19] = target: Melanocortin receptor 4 (Mus musculus) (UniProt P56450); assay: Ratio of IC50 for MDE6-82-1c to IC50 for test compound for displacement of [125I]-NDP-MSH from mouse melanocortin receptor 4 […] incubated for 1 hr by automatic gamma counting method
[20] = target: Melanocortin receptor 5 (Mus musculus) (UniProt P41149); assay: Ratio of IC50 for MDE6-82-1c to IC50 for test compound for displacement of [125I]-NDP-MSH from mouse melanocortin receptor 5 […] incubated for 1 hr by automatic gamma counting method
Melanocortin receptor 4 [21] = target: T1, Melanocortin receptor 4; assay: Ratio of IC50 for MDE6-82-1c to IC50 for test compound for displacement of [125I]-NDP-MSH from human melanocortin receptor 4 […] incubated for 1 hr by automatic gamma counting method; format: cell membranes
[22] = target: Melanocortin receptor 3 (Mus musculus) (UniProt P33033); assay: Agonist activity at mouse melanocortin receptor 3 expressed in HEK293 cells assessed as stimulation of cAMP accumulation at 100 uM incubated for 2 hrs by cAMP Alpha-screen assay relative to control; format: functional, cell-based
[23] = target: Melanocortin receptor 5 (Mus musculus) (UniProt P41149); assay: Inverse agonist activity at mouse melanocortin receptor 5 expressed in HEK293 cells assessed as inhibition of basal cAMP accumulation incubated for 2 hrs by cAMP Alpha-screen assay relative to control; format: functional, cell-based; details: concentration not given here; procedure, shortened: as §1

| SMILES | Activity (Melanocortin receptor 4 [1]) | pEC50 (Melanocortin receptor 3 [3]) | pEC50 (Melanocortin receptor 4 [4]) | Ratio IC50 [8] | Ratio IC50 (Melanocortin receptor 4 [10]) | Activity [11] [%] | Activity [12] [%] | pEC50 (Melanocortin receptor 5 [13]) | further results |
| --- | --- | --- | --- | --- | --- | --- | --- | --- | --- |
| C[C@@H]1NC(=O)[C@H](CC(N)=O)NC(=O)[C@H](Cc2ccccc2)NC(=O)[C@H](Cc2ccc(O)cc2)NC(=O)[C@H](CCCNC(=N)N)NC(=O)[C@@H]2CCCN2C(=O)[C@H]2CCCN2C(=O)[C@H](Cc2ccccc2)NC1=O (cyclo(PRYFNAF[dP])) | Active | < 4.00 | < 4.00 | 100 | 2000 |  |  |  | pEC50 [2]: < 4.00; inhibition [5]: 35%; pIC50 [6]: < 4.00; pIC50 (Melanocortin receptor 3 [7]): < 4.00; pIC50 (Melanocortin receptor 5 [9]): < 4.00 |
| CC(C)[C@@H]1NC(=O)[C@H](CC(N)=O)NC(=O)[C@H](Cc2ccccc2)NC(=O)[C@H](Cc2ccccc2)NC(=O)[C@H](CCCNC(=N)N)NC(=O)[C@@H]2CCCN2C(=O)[C@H]2CCCN2C(=O)[C@H](Cc2ccccc2)NC1=O (cyclo(PRFFNVF[dP])) | Active | < 4.00 |  | 2 | 3 | 23 | 16 | < 4.00 | Ratio IC50 [14]: 2; Ratio IC50 [15]: 3; Ratio IC50 [16]: 2 |
| C[C@@H]1NC(=O)[C@H](CN)NC(=O)[C@H](Cc2ccccc2)NC(=O)[C@H](Cc2ccccc2)NC(=O)[C@H](Cc2c[nH]cn2)NC(=O)[C@@H]2CCCN2C(=O)[C@H]2CCCN2C(=O)[C@H](Cc2ccccc2)NC1=O (cyclo(PHFF[Dap]AF[dP])) | inactive | < 4.00 | < 4.00 |  |  | 56 |  | < 4.00 | Ratio IC50 [17]: 5; Ratio IC50 [18]: 5; Ratio IC50 [19]: 500; Ratio IC50 [20]: 7; Ratio IC50 (Melanocortin receptor 4 [21]): 400 |
| CC(C)[C@@H]1NC(=O)[C@H](CN)NC(=O)[C@H](Cc2ccccc2)NC(=O)[C@H](Cc2ccccc2)NC(=O)[C@H](CCCNC(=N)N)NC(=O)[C@@H]2CCCN2C(=O)[C@H]2CCCN2C(=O)[C@H](Cc2ccccc2)NC1=O | Active |  |  |  |  | 79 | 37 | < 4.00 | Activity [22]: 27% |
| C[C@@H]1NC(=O)[C@H](CC(N)=O)NC(=O)[C@H](Cc2ccccc2)NC(=O)[C@H](Cc2ccccc2)NC(=O)[C@H](CCCNC(=N)N)NC(=O)[C@@H]2CCCN2C(=O)[C@H]2CCCN2C(=O)[C@H](Cc2ccccc2)NC1=O |  |  |  |  |  |  |  |  | inhibition [23]: 10% |
